Data reported in ChEMBL document CHEMBL1128385, “Three-dimensional quantitative structure-activity relationships of somatostatin analogues. 1. Comparative molecular field analysis of growth hormone release-inhibiting potencies” (J Med Chem, 1995).
Where a SMILES comes first, the peptide text is derived from it. Bridges are numbered along the chain shown (N, C = ends). [ ]: non-standard residue; d: D form. Phe(4-Cl) = N[C@@H](Cc1ccc(Cl)cc1)C(=O)O; 2Nal = N[C@@H](Cc1ccc2ccccc2c1)C(=O)O; d2Nal = N[C@H](Cc1ccc2ccccc2c1)C(=O)O; Abu = CC[C@H](N)C(=O)O

Organism: Rattus norvegicus
Assay: In vitro GH release inhibiting potency on anterior pitutaries from adult male rats, relative to somatostatin
Format: functional
How it was run: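 Rat anterior pituitary cells (adult males, 200-250 g), trypsin/DNase dispersed, plated 2 × 10^5 cells/well, cultured 96 h at 37 °C in serum-supplemented DMEM. After washing, cells were pulsed 3 h at 37 °C with 1 nM GRF(1-29)NH2 ± graded analogue doses in medium 199/1% BSA, quadruplicate wells. Medium GH was measured by double-antibody RIA. Potency relative to somatostatin (=1.0) came from four-point assay (mean of ≥3 experiments) or IC50 comparison.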

CC(C)[C@@H]1NC(=O)[C@H](CCCCN)NC(=O)[C@@H](Cc2c[nH]c3ccccc23)NC(=O)[C@H](Cc2c[nH]c3ccccc23)NC(=O)[C@H](NC(=O)[C@H](N)Cc2ccccc2)CSSC[C@@H](C(=O)N[C@@H](Cc2ccc3ccccc3c2)C(N)=O)NC1=O showed a GHI of 0.2.
CC(C)[C@@H]1NC(=O)[C@H](CCCCN)NC(=O)[C@@H](Cc2c[nH]c3ccccc23)NC(=O)[C@H](Cc2ccc(O)cc2)NC(=O)[C@@H](NC(=O)[C@H](N)Cc2ccc3ccccc3c2)CSSC[C@@H](C(=O)N[C@H](C(=O)O)[C@@H](C)O)NC1=O was tested, and the GHI was 1.07.
CC(C)[C@@H]1NC(=O)[C@H](CCCCN)NC(=O)[C@@H](Cc2c[nH]c3ccccc23)NC(=O)[C@H](Cc2ccc(O)cc2)NC(=O)[C@@H](NC(=O)[C@H](N)Cc2ccc3ccccc3c2)CSSC[C@@H](C(=O)N[C@H](C(N)=O)[C@@H](C)O)NC1=O showed a GHI of 0.83.
In the case of CC(C)[C@@H]1NC(=O)[C@H](CCCCN)NC(=O)[C@@H](Cc2c[nH]c3ccccc23)NC(=O)[C@H](Cc2ccc(O)cc2)NC(=O)[C@H](NC(=O)[C@H](N)C(c2ccccc2)c2ccccc2)CSSC[C@@H](C(=O)N[C@@H](Cc2ccc3ccccc3c2)C(N)=O)NC1=O, the GHI is reported as 0.91.
For CC(C)[C@@H]1NC(=O)[C@H](CCCCN)NC(=O)[C@@H](Cc2c[nH]c3ccccc23)NC(=O)[C@H](Cc2ccc(O)cc2)NC(=O)[C@H](NC(=O)[C@H](N)Cc2ccc3ccccc3c2)CSSC[C@@H](C(=O)N[C@@H](Cc2ccc3ccccc3c2)C(=O)O)NC1=O, the GHI was 1.12.
Work on CC(C)[C@@H]1NC(=O)[C@H](CCCCN)NC(=O)[C@@H](Cc2c[nH]c3ccccc23)NC(=O)[C@H](Cc2ccc(O)cc2)NC(=O)[C@H](NC(=O)[C@H](N)Cc2ccccc2)CSSC[C@@H](C(=O)N[C@@H](Cc2ccc3ccccc3c2)C(=O)O)NC1=O yielded a GHI of 0.06.
CC(C)[C@@H]1NC(=O)[C@H](CCCN)NC(=O)[C@@H](Cc2c[nH]c3ccccc23)NC(=O)[C@H](Cc2ccc(O)cc2)NC(=O)[C@H](NC(=O)[C@H](N)Cc2ccc3ccccc3c2)CSSC[C@@H](C(=O)N[C@@H](Cc2ccc3ccccc3c2)C(N)=O)NC1=O gave a GHI of 4.17.
In the case of CC(C)[C@H](NC(=O)[C@H](CCCCN)NC(=O)[C@@H](Cc1c[nH]c2ccccc12)NC(=O)[C@H](Cc1ccc(O)cc1)NC(=O)[C@H](C)NC(=O)[C@H](N)Cc1ccc(Cl)cc1)C(=O)N[C@@H](C)C(=O)N[C@H](Cc1ccccc1)C(N)=O, the GHI is reported as 417.
With CC(C)[C@H](NC(=O)[C@H](CCCCN)NC(=O)[C@@H](Cc1c[nH]c2ccccc12)NC(=O)[C@H](Cc1ccc(O)cc1)NC(=O)[C@H](Cc1ccc(Cl)cc1)NC(=O)[C@H](N)Cc1ccccc1)C(=O)N[C@@H](Cc1ccccc1)C(=O)N[C@H](C)C(N)=O the GHI was 4000.
With CN[C@H](C)C(=O)N[C@@H](Cc1ccc(O)cc1)C(=O)N[C@H](Cc1c[nH]c2ccccc12)C(=O)N[C@@H](CCCCN)C(=O)N[C@H](C(=O)N[C@@H](Cc1ccccc1)C(N)=O)C(C)C the GHI was 20000.
Compound C[C@@H](O)[C@@H]1NC(=O)[C@H](CCCCN)NC(=O)[C@@H](Cc2c[nH]c3ccccc23)NC(=O)[C@H](Cc2ccc(O)cc2)NC(=O)[C@@H](NC(=O)[C@H](N)Cc2ccccc2)CSSC[C@@H](C(=O)N[C@@H](Cc2ccc3ccccc3c2)C(N)=O)NC1=O has a GHI of 0.05.
For C[C@@H](O)[C@@H]1NC(=O)[C@H](CCCCN)NC(=O)[C@@H](Cc2c[nH]c3ccccc23)NC(=O)[C@H](Cc2ccccc2)NC(=O)[C@@H](NC(=O)[C@H](N)Cc2ccccc2)CSSC[C@@H](C(=O)N[C@@H](Cc2ccc3ccccc3c2)C(N)=O)NC1=O, the GHI was 0.22.
With C[C@@H](O)[C@H](NC(=O)[C@@H]1CSSC[C@H](NC(=O)[C@H](N)Cc2ccc3ccccc3c2)C(=O)N[C@@H](Cc2ccc(O)cc2)C(=O)N[C@H](Cc2c[nH]c3ccccc23)C(=O)N[C@@H](CCCCN)C(=O)N[C@@H]([C@@H](C)O)C(=O)N1)C(N)=O the GHI was 0.19.
With C[C@@H](O)[C@H](NC(=O)[C@H](CCCCN)NC(=O)[C@@H](Cc1c[nH]c2ccccc12)NC(=O)[C@H](Cc1ccc(O)cc1)NC(=O)[C@H](Cc1ccc(Cl)cc1)NC(=O)[C@H](N)Cc1ccccc1)C(=O)N[C@@H](Cc1ccccc1)C(=O)N[C@@H](Cc1ccc2ccccc2c1)C(N)=O the GHI was 100.
C[C@H](NC(=O)[C@H](N)Cc1ccccc1)C(=O)N[C@@H](Cc1ccc(O)cc1)C(=O)N[C@H](Cc1c[nH]c2ccccc12)C(=O)N[C@@H](CCCCN)C(=O)N[C@H](C(=O)N[C@@H](C)C(=O)N[C@@H](Cc1ccc2ccccc2c1)C(N)=O)[C@@H](C)O showed a GHI of 16.
For NCCCC[C@@H]1NC(=O)[C@@H](Cc2c[nH]c3ccccc23)NC(=O)[C@H](Cc2ccc(O)cc2)NC(=O)[C@@H](NC(=O)[C@H](N)Cc2ccccc2)CSSC[C@@H](C(=O)N[C@@H](Cc2ccc3ccccc3c2)C(N)=O)NC(=O)[C@H](CO)NC1=O, the GHI was 0.03.
Compound CC(C)[C@H](NC(=O)[C@H](CCCCN)NC(=O)[C@@H](Cc1c[nH]c2ccccc12)NC(=O)[C@H](Cc1ccc(O)cc1)NC(=O)[C@H](C)NC(=O)[C@H](N)Cc1ccc2ccccc2c1)C(=O)N[C@@H](C)C(=O)N[C@H](C(N)=O)[C@@H](C)O (H-[d2Nal]AY[dW]KVAT-NH2) has a GHI of 435.
CC(C)[C@@H]1NC(=O)[C@H](CCCCN)NC(=O)[C@@H](Cc2c[nH]c3ccccc23)NC(=O)[C@H](Cc2ccc(O)cc2)NC(=O)[C@@H](NC(=O)[C@H](N)Cc2ccc3ccccc3c2)CSSC[C@@H](C(=O)N[C@@H](Cc2ccc3ccccc3c2)C(N)=O)NC1=O (H-[d2Nal]CY[dW]KVC[2Nal]-NH2; disulfide 2-7) was tested, and the GHI was 11.
Compound C[C@@H](O)[C@H](NC(=O)[C@H](Cc1ccccc1)NC(=O)[C@@H](NC(=O)[C@H](CCCCN)NC(=O)[C@@H](Cc1c[nH]c2ccccc12)NC(=O)[C@H](Cc1ccc(O)cc1)NC(=O)[C@H](Cc1ccc(Cl)cc1)NC(=O)[C@H](N)Cc1ccc2ccccc2c1)[C@@H](C)O)C(N)=O (H-[d2Nal][Phe(4-Cl)]Y[dW]KTFT-NH2) has a GHI of 17.
With C[C@H](NC(=O)[C@H](N)Cc1ccccc1)C(=O)N[C@@H](Cc1ccccc1)C(=O)N[C@H](Cc1c[nH]c2ccccc12)C(=O)N[C@@H](CCCCN)C(=O)N[C@H](C(=O)N[C@@H](C)C(=O)N[C@H](C(N)=O)[C@@H](C)O)[C@@H](C)O (H-[dF]AF[dW]KTAT-NH2) the GHI was 2500.
With CC(C)[C@H](NC(=O)[C@H](CCCCN)NC(=O)[C@@H](Cc1c[nH]c2ccccc12)NC(=O)[C@H](Cc1ccc(O)cc1)NC(=O)[C@H](C)NC(=O)[C@H](N)Cc1ccccc1)C(=O)N[C@@H](C)C(=O)N[C@@H](Cc1ccc2ccccc2c1)C(N)=O (H-[dF]AY[dW]KVA[2Nal]-NH2) the GHI was 15.
With CC(C)[C@@H]1NC(=O)[C@H](CCCCN)NC(=O)[C@@H](Cc2c[nH]c3ccccc23)NC(=O)[C@H](Cc2ccc(O)cc2)NC(=O)[C@@H](NC(=O)[C@H](N)Cc2ccccc2)CSSC[C@@H](C(=O)N[C@@H](Cc2ccc3ccccc3c2)C(N)=O)NC1=O (H-[dF]CY[dW]KVC[2Nal]-NH2; disulfide 2-7) the GHI was 0.43.
CC[C@@H]1NC(=O)[C@H](CCCCN)NC(=O)[C@@H](Cc2c[nH]c3ccccc23)NC(=O)[C@H](Cc2ccc(O)cc2)NC(=O)[C@@H](NC(=O)[C@H](N)Cc2ccccc2)CSSC[C@@H](C(=O)N[C@@H](Cc2ccc3ccccc3c2)C(N)=O)NC1=O (H-[dF]CY[dW]K[Abu]C[2Nal]-NH2; disulfide 2-7) showed a GHI of 0.03.
In the case of C[C@@H](O)[C@H](NC(=O)[C@H](Cc1ccccc1)NC(=O)[C@@H](NC(=O)[C@H](CCCCN)NC(=O)[C@@H](Cc1c[nH]c2ccccc12)NC(=O)[C@H](Cc1ccccc1)NC(=O)[C@H](Cc1ccccc1)NC(=O)[C@H](N)Cc1ccccc1)[C@@H](C)O)C(N)=O (H-[dF]FF[dW]KTFT-NH2), the GHI is reported as 77.
